The source made the active and inactive calls. The rule behind the calls is not given here.

Assay [1] deals with Mus musculus. The assay is described as follows: Inhibition of lipogenesis in C57BL/6 mouse supplemented with normal chow diet assessed as decrease in FASN mRNA expression at 20 mg/kg/day, ip administered for 1 week measured by RT-qPCR assay. The conditions noted are these: time 1.0 weeks. It is filed as functional, organism-based. The gist of the method:
(§1)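 Eight-week-old male C57BL/6 mice on normal chow were given 20 mg·kg−1·day−1 ip daily for 7 days or vehicle. Epididymal WAT was collected. Lipogenic, adipogenic and fatty-acid-oxidation transcripts were quantified by Trizol extraction and SYBR Green RT-qPCR. FAS, ACC, PPARγ and C/EBPα protein were assessed by western blot. n = 5–9; mean ± SEM.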
(In general: Real-time PCR tracks product formation cycle by cycle.)

Assay [2] deals with Hepatocyte. The assay is described as follows: Inhibition of glucogenesis in mouse primary hepatocytes stimulated with 100 uM 8-Br-cAMP assessed as decrease in C/EBPalpha mRNA expression at 3 uM measured after 8 hrs by RT-qPCR assay. It is filed as functional, cell-based. The method, boiled down: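 Primary mouse hepatocytes treated with 3 μM compound and 100 μM 8-Br-cAMP for 8 h. Trizol RNA, SYBR Green RT-qPCR of the named transcript. Mean ± SEM, three independent experiments.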

The test system of assay [3] is Adipocyte. Briefly: Inhibition of lipogenesis in mouse adipocytes isolated stromal vascular cells assessed as decrease in PPARgamma mRNA expression measured after 24 hrs by RT-qPCR assay. It is filed as functional, cell-based. The method, boiled down:
(§2)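 Stromal vascular cells from inguinal WAT of C57BL/6 mice, grown in DMEM/F12 + 10% FBS at 37 °C, 10% CO2. At confluence, induced 48 h with 5 μg/ml insulin, 1 μM dexamethasone, 0.5 mM isobutylmethylxanthine, then 6 days in 5 μg/ml insulin; fully differentiated day 8. Mature adipocytes exposed to inhibitor 24 h. Total RNA by Trizol, SYBR Green RT-qPCR; protein by western blot.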

For assay [4], the target named is T1, CREB-binding protein/Histone acetyltransferase p300 (Homo sapiens) (UniProt Q09472+Q92793). The assay is described as follows: Inhibition of CBP/p300 in human HepG2 cells assessed as increase in FOXO1 and COP1 interaction at 3 uM. In kind it is cell-based. The method, boiled down: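 HepG2 cells treated with 3 μM compound. FOXO1–COP1 interaction assessed by immunoprecipitation: lysate with antibody 2 h, then protein A/G beads overnight at 4 °C, followed by western blot.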
T1 sequence (Q09472 whole entry, looked up): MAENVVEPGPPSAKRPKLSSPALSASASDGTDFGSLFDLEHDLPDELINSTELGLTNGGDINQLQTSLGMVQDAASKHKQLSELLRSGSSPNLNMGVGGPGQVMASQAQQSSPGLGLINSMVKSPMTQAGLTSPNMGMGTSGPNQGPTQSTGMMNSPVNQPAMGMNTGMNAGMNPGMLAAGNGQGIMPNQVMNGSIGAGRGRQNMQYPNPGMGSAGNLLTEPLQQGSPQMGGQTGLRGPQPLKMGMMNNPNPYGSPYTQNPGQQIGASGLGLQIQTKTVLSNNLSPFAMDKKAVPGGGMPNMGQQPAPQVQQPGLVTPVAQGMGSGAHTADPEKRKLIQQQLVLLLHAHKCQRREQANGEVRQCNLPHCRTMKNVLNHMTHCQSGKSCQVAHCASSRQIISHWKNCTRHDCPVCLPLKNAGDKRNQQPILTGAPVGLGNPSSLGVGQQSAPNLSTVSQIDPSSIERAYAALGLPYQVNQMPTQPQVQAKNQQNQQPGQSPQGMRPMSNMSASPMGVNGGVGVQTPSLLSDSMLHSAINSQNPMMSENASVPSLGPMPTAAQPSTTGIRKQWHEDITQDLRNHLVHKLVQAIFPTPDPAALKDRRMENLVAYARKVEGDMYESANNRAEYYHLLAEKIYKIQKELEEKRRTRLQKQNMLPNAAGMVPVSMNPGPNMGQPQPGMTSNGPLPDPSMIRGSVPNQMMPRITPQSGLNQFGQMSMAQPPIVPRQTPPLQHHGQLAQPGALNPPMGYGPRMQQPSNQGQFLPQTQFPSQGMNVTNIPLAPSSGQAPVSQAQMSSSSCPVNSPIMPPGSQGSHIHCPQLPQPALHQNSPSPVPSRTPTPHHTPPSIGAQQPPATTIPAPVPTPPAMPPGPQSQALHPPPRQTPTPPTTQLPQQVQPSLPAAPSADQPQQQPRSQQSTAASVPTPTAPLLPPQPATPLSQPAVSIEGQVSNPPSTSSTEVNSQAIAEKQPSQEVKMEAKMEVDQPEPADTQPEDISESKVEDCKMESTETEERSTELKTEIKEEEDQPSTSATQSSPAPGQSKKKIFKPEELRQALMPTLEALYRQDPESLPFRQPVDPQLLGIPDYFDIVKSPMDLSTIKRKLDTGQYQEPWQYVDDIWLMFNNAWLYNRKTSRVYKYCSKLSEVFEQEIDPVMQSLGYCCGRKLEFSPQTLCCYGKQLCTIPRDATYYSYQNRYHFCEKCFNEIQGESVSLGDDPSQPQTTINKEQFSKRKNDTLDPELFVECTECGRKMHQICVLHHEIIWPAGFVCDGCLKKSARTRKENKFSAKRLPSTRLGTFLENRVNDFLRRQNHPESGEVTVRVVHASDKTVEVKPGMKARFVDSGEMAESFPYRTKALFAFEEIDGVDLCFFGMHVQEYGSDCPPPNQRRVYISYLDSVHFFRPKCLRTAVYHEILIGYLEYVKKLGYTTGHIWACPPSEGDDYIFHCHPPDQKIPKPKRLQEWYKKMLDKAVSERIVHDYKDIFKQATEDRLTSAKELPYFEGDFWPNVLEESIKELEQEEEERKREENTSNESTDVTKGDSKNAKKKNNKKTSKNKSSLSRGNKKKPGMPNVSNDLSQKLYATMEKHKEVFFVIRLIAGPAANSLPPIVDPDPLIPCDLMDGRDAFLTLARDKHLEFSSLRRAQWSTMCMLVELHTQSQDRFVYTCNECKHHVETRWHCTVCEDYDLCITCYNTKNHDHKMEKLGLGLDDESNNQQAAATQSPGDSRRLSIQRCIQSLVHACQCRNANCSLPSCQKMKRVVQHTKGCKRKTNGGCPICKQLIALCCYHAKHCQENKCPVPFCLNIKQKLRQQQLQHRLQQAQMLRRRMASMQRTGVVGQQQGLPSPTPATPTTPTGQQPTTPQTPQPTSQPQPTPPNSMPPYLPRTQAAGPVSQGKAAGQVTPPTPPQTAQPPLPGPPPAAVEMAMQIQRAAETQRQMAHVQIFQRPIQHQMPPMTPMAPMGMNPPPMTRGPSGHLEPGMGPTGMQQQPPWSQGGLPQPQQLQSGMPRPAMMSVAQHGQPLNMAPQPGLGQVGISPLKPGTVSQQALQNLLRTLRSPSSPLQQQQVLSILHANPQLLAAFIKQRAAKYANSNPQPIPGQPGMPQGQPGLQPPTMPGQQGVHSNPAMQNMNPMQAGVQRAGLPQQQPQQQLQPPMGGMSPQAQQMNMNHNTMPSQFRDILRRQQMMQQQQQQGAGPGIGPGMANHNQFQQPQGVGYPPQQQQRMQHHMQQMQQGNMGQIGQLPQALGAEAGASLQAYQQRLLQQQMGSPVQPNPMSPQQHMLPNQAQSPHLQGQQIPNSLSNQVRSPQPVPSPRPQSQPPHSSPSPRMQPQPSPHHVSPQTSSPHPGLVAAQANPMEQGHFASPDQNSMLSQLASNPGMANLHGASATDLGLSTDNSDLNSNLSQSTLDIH
T1 sequence (Q92793 whole entry, looked up): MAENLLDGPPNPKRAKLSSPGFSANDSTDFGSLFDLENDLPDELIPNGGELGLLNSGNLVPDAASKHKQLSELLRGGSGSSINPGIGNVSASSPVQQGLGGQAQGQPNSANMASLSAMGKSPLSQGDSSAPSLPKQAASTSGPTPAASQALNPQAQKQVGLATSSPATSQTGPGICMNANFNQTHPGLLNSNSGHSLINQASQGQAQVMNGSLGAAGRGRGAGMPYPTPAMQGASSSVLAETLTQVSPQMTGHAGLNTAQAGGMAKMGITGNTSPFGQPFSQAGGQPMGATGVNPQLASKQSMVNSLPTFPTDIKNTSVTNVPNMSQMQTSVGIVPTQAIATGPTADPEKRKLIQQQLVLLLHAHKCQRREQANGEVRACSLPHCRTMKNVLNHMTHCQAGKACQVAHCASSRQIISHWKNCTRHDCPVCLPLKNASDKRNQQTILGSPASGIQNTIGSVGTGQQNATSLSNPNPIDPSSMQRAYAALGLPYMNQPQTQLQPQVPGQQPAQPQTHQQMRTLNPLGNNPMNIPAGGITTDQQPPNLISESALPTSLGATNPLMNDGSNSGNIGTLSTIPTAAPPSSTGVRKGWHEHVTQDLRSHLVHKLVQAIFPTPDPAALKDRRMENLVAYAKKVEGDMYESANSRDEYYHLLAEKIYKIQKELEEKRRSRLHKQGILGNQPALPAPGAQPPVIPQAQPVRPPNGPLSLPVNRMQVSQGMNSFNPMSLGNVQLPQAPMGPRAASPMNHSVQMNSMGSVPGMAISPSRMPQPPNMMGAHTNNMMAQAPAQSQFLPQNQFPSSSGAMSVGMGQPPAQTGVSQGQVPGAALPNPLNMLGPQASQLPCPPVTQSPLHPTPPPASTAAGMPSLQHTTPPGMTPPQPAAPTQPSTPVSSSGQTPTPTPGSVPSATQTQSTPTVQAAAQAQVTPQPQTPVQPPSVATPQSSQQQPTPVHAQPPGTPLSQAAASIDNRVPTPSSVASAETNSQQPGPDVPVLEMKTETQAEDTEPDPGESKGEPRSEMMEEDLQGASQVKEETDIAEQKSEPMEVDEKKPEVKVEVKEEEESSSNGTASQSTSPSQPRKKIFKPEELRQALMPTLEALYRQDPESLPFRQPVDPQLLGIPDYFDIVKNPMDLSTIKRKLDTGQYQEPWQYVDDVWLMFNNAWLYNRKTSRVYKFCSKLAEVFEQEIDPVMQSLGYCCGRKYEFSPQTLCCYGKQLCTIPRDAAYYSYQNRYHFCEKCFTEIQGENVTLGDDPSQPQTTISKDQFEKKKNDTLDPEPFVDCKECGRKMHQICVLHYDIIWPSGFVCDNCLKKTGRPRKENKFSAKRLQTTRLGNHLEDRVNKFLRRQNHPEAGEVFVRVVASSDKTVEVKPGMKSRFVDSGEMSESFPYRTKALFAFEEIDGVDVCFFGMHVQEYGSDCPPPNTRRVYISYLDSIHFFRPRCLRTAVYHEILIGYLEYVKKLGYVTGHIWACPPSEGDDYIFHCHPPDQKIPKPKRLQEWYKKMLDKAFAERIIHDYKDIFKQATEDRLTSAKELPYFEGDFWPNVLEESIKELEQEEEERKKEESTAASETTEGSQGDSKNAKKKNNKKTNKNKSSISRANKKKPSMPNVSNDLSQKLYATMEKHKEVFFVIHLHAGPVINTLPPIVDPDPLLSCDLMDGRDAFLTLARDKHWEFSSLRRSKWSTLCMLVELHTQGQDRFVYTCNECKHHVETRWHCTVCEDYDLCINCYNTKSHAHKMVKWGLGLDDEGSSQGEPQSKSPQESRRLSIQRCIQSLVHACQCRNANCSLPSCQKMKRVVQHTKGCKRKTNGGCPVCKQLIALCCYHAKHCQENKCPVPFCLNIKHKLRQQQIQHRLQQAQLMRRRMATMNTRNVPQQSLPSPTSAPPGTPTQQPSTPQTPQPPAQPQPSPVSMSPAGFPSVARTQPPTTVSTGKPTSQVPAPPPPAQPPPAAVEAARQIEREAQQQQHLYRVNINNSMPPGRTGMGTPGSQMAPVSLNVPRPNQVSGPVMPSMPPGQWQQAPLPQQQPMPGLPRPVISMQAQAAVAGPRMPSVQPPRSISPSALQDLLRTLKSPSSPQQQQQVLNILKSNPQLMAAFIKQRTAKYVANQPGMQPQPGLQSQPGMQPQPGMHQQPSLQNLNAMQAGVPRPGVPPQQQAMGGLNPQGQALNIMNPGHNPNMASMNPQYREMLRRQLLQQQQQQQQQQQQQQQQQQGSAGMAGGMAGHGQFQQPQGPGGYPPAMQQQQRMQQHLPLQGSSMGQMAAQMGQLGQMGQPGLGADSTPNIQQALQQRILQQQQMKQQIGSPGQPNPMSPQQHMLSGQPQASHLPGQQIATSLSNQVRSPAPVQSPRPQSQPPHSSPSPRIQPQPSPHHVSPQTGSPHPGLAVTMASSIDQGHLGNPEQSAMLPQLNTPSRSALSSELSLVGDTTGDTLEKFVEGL

The subject of assay [5] is Mus musculus. Briefly: Inhibition of hepatic lipogenesis in C57BL/6 mouse supplemented with normal chow diet assessed as effect on MCAD mRNA expression at 20 mg/kg/day, ip administered for 1 week measured by RT-qPCR assay. In kind it is functional, organism-based. The note with it: time 1.0 weeks. The method, boiled down:
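Normal-chow male C57BL/6 mice, 8 weeks old, were injected ip at 20 mg·kg−1·day−1 daily for 7 days or given vehicle. Liver RNA was extracted with Trizol, and fatty-acid-oxidation gene transcripts were quantified by SYBR Green RT-qPCR. n = 5–9; mean ± SEM.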

For assay [6], the system named is Mus musculus. Briefly: Inhibition of hepatic lipogenesis in C57BL/6 mouse supplemented with normal chow diet assessed as decrease in lipid droplet at 20 mg/kg/day, ip administered for 1 week measured by Oil red O staining method. It is filed as functional, organism-based. The conditions noted are these: time 1.0 weeks. The method, boiled down: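 Eight-week-old male C57BL/6 mice on normal chow were dosed daily by ip injection at 20 mg·kg−1·day−1 for 7 days, with a vehicle group. Liver sections were stained with Oil red O to view lipid droplets.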

Assay [7] concerns Adipocyte. The assay is described as follows: Inhibition of lipogenesis in mouse adipocytes isolated stromal vascular cells assessed as decrease in ChREBP mRNA expression measured after 24 hrs by RT-qPCR assay. It is filed as functional, cell-based. The method, boiled down:
as §2

Assay [8] concerns Mus musculus. Briefly: Inhibition of hepatic lipogenesis in C57BL/6 mouse supplemented with normal chow diet assessed as decrease in triglyceride level at 20 mg/kg/day, ip administered for 1 week measured by Oil red O staining method. The note with it: time 1.0 weeks. In kind it is functional, organism-based.
Assay [9] concerns Hepatocyte. The assay is described as follows: Inhibition of glucogenesis in mouse primary hepatocytes stimulated with 100 uM 8-Br-cAMP assessed as decrease in C/EBPalpha protein expression at 3 uM measured after 12 hrs by western blot analysis. In kind it is functional, cell-based. The gist of the method: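 Primary mouse hepatocytes incubated 12 h with 3 μM compound and 100 μM 8-Br-cAMP. Lysates western blotted for FOXO1, C/EBPα or PGC1α. Three independent experiments.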
A general note: In western blotting, separated proteins are transferred to a membrane and probed.

The subject of assay [10] is Mus musculus. The assay is described as follows: Inhibition of lipogenesis in C57BL/6 mouse supplemented with normal chow diet assessed as decrease in DGAT2 mRNA expression at 20 mg/kg/day, ip administered for 1 week measured by RT-qPCR assay. In kind it is functional, organism-based. The note with it: time 1.0 weeks. The method, boiled down: as §1
Assay [11] relates to Mus musculus. Briefly: Anti-obesity activity in C57BL/6 mouse supplemented with normal chow diet assessed as decrease in hepatic G6Pc mRNA expression at 20 mg/kg/day, ip administered for 1 week measured a by RT-qPCR assay. It is filed as functional, organism-based. The note with it: time 1.0 weeks. The method, boiled down:
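Liver G6Pc mRNA in 8-week-old normal-chow male C57BL/6 mice after 7 days ip at 20 mg·kg−1·day−1. Trizol RNA extraction, SYBR Green RT-qPCR. Mean ± SEM, n = 5–9.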

Assay [12] deals with Mus musculus. Briefly: Anti-obesity activity in C57BL/6 mouse supplemented with high fat diet assessed as decrease in fasting blood glucose at 20 mg/kg/day, ip administered for 1 week. It is filed as functional, organism-based. The note with it: time 1.0 weeks. The method, boiled down:
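Male C57BL/6 mice fed high-fat diet for 14 weeks from 5 weeks of age, then ip 20 mg·kg−1·day−1 for 7 days. Body weight, EchoMRI lean/fat mass, and random or 16 h-fasted blood glucose recorded, as the line states.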

In a further assay the test system is HepG2. The assay is described as follows: Inhibition of glucogenesis in human HepG2 cells stimulated with 8-Br-cAMP at 3 uM assessed as effect on change in CBP/CREB interaction measured by coimmunoprecipitation analysis. In kind it is functional, cell-based. The method, boiled down:
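HepG2 cells treated with 3 μM compound. CREB association with CBP and TORC2 assessed by coimmunoprecipitation (antibody 2 h, protein A/G beads overnight at 4 °C) and western blot.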

Assay [13] concerns Adipocyte. The assay is described as follows: Inhibition of lipogenesis in mouse adipocytes isolated stromal vascular cells assessed as decrease in FASN mRNA expression measured after 24 hrs by RT-qPCR assay. It is filed as functional, cell-based. The method, boiled down:
as §2

Assay [14] deals with Adipocyte. Briefly: Inhibition of lipogenesis in mouse adipocytes isolated stromal vascular cells assessed as decrease in ACC protein expression measured after 24 hrs by western blot analysis. It is filed as functional, cell-based.
Assay [15] concerns the target T1, CREB-binding protein/Histone acetyltransferase p300 (Homo sapiens). Briefly: Inhibition of CBP/p300 in mouse primary hepatocytes stimulated with 100 uM 8-Br-cAMP assessed as decrease in half-life of endogenous FOXO1 at 3 uM in presence of 10 ug/ml cycloheximide. It is filed as cell-based. The conditions noted are these: Primary hepatocyte. The gist of the method: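 Primary mouse hepatocytes in 100 μM 8-Br-cAMP treated with 3 μM compound and 10 μg/ml cycloheximide for the indicated times. Endogenous FOXO1 immunoblotted; band intensity quantified. Three independent experiments.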

Assay [16] deals with Hepatocyte. The assay is described as follows: Inhibition of glucogenesis in mouse primary hepatocytes stimulated with 100 uM 8-Br-cAMP assessed as decrease in G6Pc mRNA expression at 3 uM in combination with 2 mM metformin measured by RT-qPCR assay. It is filed as functional, cell-based. The method, boiled down: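 Primary mouse hepatocytes given 3 μM compound with 2 mM metformin in the presence of 100 μM 8-Br-cAMP. Gluconeogenic gene mRNA measured by SYBR Green RT-qPCR. Mean ± SEM, three independent experiments.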

Assay [17] deals with Mus musculus. Briefly: Anti-obesity activity in C57BL/6 mouse supplemented with normal chow diet assessed as decrease in total fat mass at 20 mg/kg/day, ip administered for 1 week measured by EchoMRI live analysis. It is filed as functional. Also noted: scale not given: the % may be the effect or the level left. The conditions noted are these: time 1 weeks. The gist of the method: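 Normal-chow male C57BL/6 mice, 8 weeks old, ip 20 mg·kg−1·day−1 daily for 7 days. Total lean and fat mass measured in live animals by EchoMRI. Mean ± SEM, n = 5–9.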

Regarding `CNC(=O)Nc1ccc2c(c1)CCS21OC(=O)N(CC(=O)N(Cc2ccc(F)cc2)[C@@H](C)C(F)(F)F)C1=O` (stereo partly drawn), the inhibition entry (in the assay on Mus musculus [1]; in the assay on Hepatocyte [2]; in the assay with Adipocyte [3]; in assay [4]; in the assay with Mus musculus [6]; in the assay on Adipocyte [7]) was “Active” each time. Further, the inhibition entry (in the assay with Mus musculus [8]; in the assay on Hepatocyte [9]; in the assay on Mus musculus [10]; in the assay on Adipocyte [13]; in the assay with Adipocyte [14]; in [15]) was “Active” in each case. For the same molecule, the inhibition entry in the assay with Hepatocyte [16] was “Active”. In addition, the inhibition entry with Mus musculus [5] and in the assay with HepG2 was “inactive” each time. Also, the result in the assay with Mus musculus [11] and in the assay with Mus musculus [12] was Active. Besides, the Activity in the assay on Mus musculus [17] is given as ~14%.
